Assay outcomes (PubChem BioAssay)
Compounds with a hit are over-represented: about 1.6% of the library has one in this group of screens.
RAD54 inh: inhibitors of human RAD54 branch migration | Q92698 | RAD54 Holliday junction branch migration, FAM/BHQ fluorescence | inhibition, % at 10.4 µM | hit rate 0.14% among 360,000;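 active = mean normalized replicate activity at least 40 and at least half of replicates scoring 40 or more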;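 note: 0% = median of neutral control wells and 100% = median of positive control wells; inhibitors cause a drop in the FAM fluorescence signal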
Apaf-1 inh: inhibitors of human Apaf-1 apoptosome. O14727. reconstituted apoptosome caspase-3 activity, DEVD-Rh110 fluorescence. inhibition, % at 20 µM. hit rate 0.71% among 330,000. AID 489030; active = inhibition of at least 40% at 20 µM;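 note: plate controls were DMSO wells for no effect and DEVD-CHO caspase inhibitor wells for full effect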
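Material: reconstituted apoptosome with Apaf-1, cytochrome c, caspase-9, procaspase-3, dATP / Buffer or medium: pH 7.5 Hepes buffer with CHAPS, BSA, DTT / Also added: cytochrome c with DEVD-Rh110 / Schedule: compound with Apaf-1, dATP, procaspase-3 30 min, then 50 min reaction, room temperature / Technique: rhodamine 110 fluorescence at Ex 480/Em 540 nm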
RAD52 anneal inh: RAD52 (human) annealing inhibition; P43351; recombinant RAD52 DNA annealing, FRET fluorescence; inhibition, % at 18.7 µM; hit rate 0.46% among 360,000; AID 651710;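 active = every replicate showing at least 50% inhibition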
Neddyl block: cullin neddylation inhibition; calls only at 25 µM; P61081+Q13564; TR-FRET cullin neddylation, biochemical; AID 651699; hit rate 0.58% among 360,000; in the data active = inhibition above about 36%
UBC13 inh: human UBC13 polyubiquitination inhibition | P61088 | UBC13 polyubiquitin chain formation, TR-FRET | inhibition, % at 20 µM | hit rate 0.47% among 330,000 | AID 485273; in the data active = inhibition above about 45%, passing the limit was not always enough
FID counter: fluorescent intercalator displacement, NS3 helicase counter-screen. DNA fluorescent intercalator displacement, fluorescence. inhibition, % at 7.9 µM. hit rate 0.17% among 290,000. AID 1845; in the data active = inhibition above about 37%;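 note: 0% = vehicle and 100% = reference compound; higher means more ethidium bromide displaced from hairpin DNA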
DNA binder FP: binds DNA, flagging false RAD52 inhibitor hits; shares compounds with RAD52 anneal inh; Salmon sperm DNA/acridine orange FP displacement, DNA binding; AC50, µM; hit rate 8% among 1,000; AID 652128;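 active = fitted half-maximal concentration for signal loss at or below twice the highest dose tested, in every separate run, actives reach about 64 µM in these data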
An asterisk follows results filed as active.

Screening CC(C)NC(=O)N(C)C[C@@H]1OCCCC[C@H](C)Oc2ccc(NC(=O)Nc3cccc4ccccc34)cc2C(=O)N([C@H](C)CO)C[C@@H]1C returned RAD52 anneal inh 21.6.
Screening CN1CCc2nc(SCc3ccc(Cl)cc3)c(C#N)c(-c3cccs3)c2C1 returned Apaf-1 inh 83.1*, RAD52 anneal inh -14.8, UBC13 inh -23.1 and FID counter 11.8.
For CCn1cc(C(=O)NN)c(=O)c2cc(F)c(N3CCN(C)CC3)cc21 the results were RAD54 inh 2.6, Apaf-1 inh 6.6, RAD52 anneal inh 97.1*, Neddyl block inactive, UBC13 inh 9.7, FID counter 2.5 and DNA binder FP inactive.
For C[C@@H]1CCCCO[C@@H](CN(C)C(=O)NC2CCCCC2)[C@@H](C)CN([C@@H](C)CO)C(=O)c2cc(NS(=O)(=O)c3cccs3)ccc2O1 the results were RAD54 inh -2.3 and RAD52 anneal inh -22.1.
`CCOc1ccc(Cl)cc1/C=N/O` gave Apaf-1 inh -10.5, RAD52 anneal inh -6.8, Neddyl block inactive, UBC13 inh 12.3 and FID counter 0.8.
`COc1ccc(S(=O)(=O)Nc2ccc3c(c2)CC(=O)N([C@H](C)CO)C[C@@H](C)[C@H](CN(C)C(=O)NC2CCCCC2)O3)cc1` gave RAD54 inh 4.4 and RAD52 anneal inh -8.3.
`COc1ccc2sc(N(CCN(C)C)C(=O)c3ccc4ccccc4c3)nc2c1` gave RAD54 inh 0.2, Apaf-1 inh 19.8, RAD52 anneal inh 55.6*, Neddyl block inactive, UBC13 inh 11.0, FID counter 6.0 and DNA binder FP inactive.
CCOc1cc(CNCCCN2CCOCC2)cc(Br)c1OCc1ccccc1Cl was read as RAD54 inh 6.0, Apaf-1 inh 11.8, RAD52 anneal inh 50.1*, Neddyl block inactive, UBC13 inh 38.9, FID counter 39.7* and DNA binder FP inactive.
CCOC(=O)OC[C@@H]1[C@@H]2NC(=O)N(C)[C@@]1(CO)Oc1ccccc12 was read as RAD52 anneal inh 7.4.
Screening Cc1cc2[nH]c3c(c[n+](C)c4ccccc34)c2cc1C returned Apaf-1 inh 27.8, RAD52 anneal inh 104.3*, UBC13 inh 63.7*, FID counter 64.5* and DNA binder FP 8.46µM*.
OCCCCNCc1ccc(OCc2ccc(Cl)cc2Cl)cc1 was read as RAD54 inh 19.5, Apaf-1 inh 14.0, RAD52 anneal inh 65.6*, Neddyl block inactive, UBC13 inh 12.0, FID counter 29.5 and DNA binder FP inactive.
For CCN(CC)CCCN(C(=O)c1cccc(C)c1)c1nc(-c2ccc(OC)cc2)cs1 the results were RAD54 inh 18.7, Apaf-1 inh 17.3, RAD52 anneal inh 57.8*, Neddyl block inactive, UBC13 inh 22.3, FID counter 19.0 and DNA binder FP inactive.
For CS(=O)(=O)Nc1ccc2c(c1)[C@@H]1C[C@H](CC(=O)N3CCOCC3)O[C@H](CO)[C@@H]1O2 the results were RAD54 inh 7.0 and RAD52 anneal inh 3.6.
Screening O=C(CCl)NCCN1C(=O)S/C(=C\c2cccnc2)C1=O returned Apaf-1 inh -4.5, RAD52 anneal inh 89.9*, Neddyl block inactive, UBC13 inh -9.2, FID counter -2.5 and DNA binder FP inactive.
